Source: article PMC4570851 (Bioorganic & medicinal chemistry letters, 2012)
Where no end group is shown, it is not given here. [ ]: non-standard residue; d: D form.

Target: T1, sPLA2-IIA-integrin αvβ3 interaction (Homo sapiens, UniProt P14555)
T1 sequence (P14555 21-144): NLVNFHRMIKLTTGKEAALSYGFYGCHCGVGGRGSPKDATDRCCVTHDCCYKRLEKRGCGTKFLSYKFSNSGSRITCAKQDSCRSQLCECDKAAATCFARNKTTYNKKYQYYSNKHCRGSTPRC
Experiment: cell adhesion inhibition assay: αvβ3-K562 cells on immobilized sPLA2-IIA
Assay type: cell-based
Settings: αvβ3-K562 cell adhesion to immobilized sPLA2-IIA
In short: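 Wells coated with sPLA2-IIA and blocked with BSA, then preincubated 30 min with test compound (10 to 500 μM). K562 erythroleukemia cells transfected to overexpress integrin αvβ3 were added for 1 h at 37 °C. Bound cells were quantified by phosphatase assay. IC50 and maximum inhibition came from dose-response data, with no-inhibitor adhesion as 100% and BSA-only as 0%. n=3.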

Compound | inhibition of the sPLA2-IIA-integrin interaction (in words)
Cc1nc(NC(=O)c2ccccc2)sc1-c1cc(C(=O)O)[nH]n1 [Cmpd8-1, R-OH] | not inhibitory
Cc1nc(NC(=O)c2ccccc2)sc1-c1cc(C(=O)NCC(=O)O)[nH]n1 [Cmpd21-1, R-Gly] | active
Ala-Trp-Asp*-Ile [Cmpd8-5] | not inhibitory
Gly-Arg*-Gly-Asp*-Asp*-Asp* [Cmpd21-6] | not inhibitory

Same assay, conditions: αvβ3-K562 cells, immobilized sPLA2-IIA; adhesion without inhibitors as 100%, adhesion to BSA only as 0%; means ± S.E. (n=3)

Compound | Max. Inhibition
Cc1nc(NC(=O)c2ccccc2)sc1-c1cc(C(=O)O)[nH]n1 [Cmpd8-1, R-OH] | N/A (N/A, “not active’ (<30% inhibition))
Cc1nc(NC(=O)c2ccccc2)sc1-c1cc(C(=O)N[C@@H](C)C(=O)O)[nH]n1 [Cmpd8-2, R-Ala] | N/A (N/A, “not active’ (<30% inhibition))
Ala-Trp-Asp*-Ile [Cmpd8-5] | N/A (N/A, “not active’ (<30% inhibition))
Gly-Arg*-Gly-Asp*-Asp*-Asp* [Cmpd21-6] | N/A (N/A, “not active’ (<30% inhibition))

Same assay, conditions: αvβ3-K562 cells, immobilized sPLA2-IIA; compounds 10 to 500 μM, 30 min; cells 1 h at 37 °C; means ± S.E. (n=3)

Compound | IC50 [µM]
R-Ala-Trp-Asp*-Ile (AW[dD]I-NH2; not fully specified (N-terminus)) [Cmpd8] | 20 ± 1.3
R-Gly-Arg*-Gly-Asp* (G[dR]G[dD]-NH2; not fully specified (N-terminus)) [Cmpd21-4] | 155 ± 3.8
R-Gly-Arg*-Gly-Asp*-Asp*-Asp* (G[dR]G[dD][dD][dD]-NH2; not fully specified (N-terminus)) [Cmpd21] | 71 ± 18
